{"data": "Published values collected from several papers", "target": "Serine/threonine-protein kinase STK11 (STK11, Homo sapiens, UniProt Q15831)", "One construct used (Q15831 1-433)": "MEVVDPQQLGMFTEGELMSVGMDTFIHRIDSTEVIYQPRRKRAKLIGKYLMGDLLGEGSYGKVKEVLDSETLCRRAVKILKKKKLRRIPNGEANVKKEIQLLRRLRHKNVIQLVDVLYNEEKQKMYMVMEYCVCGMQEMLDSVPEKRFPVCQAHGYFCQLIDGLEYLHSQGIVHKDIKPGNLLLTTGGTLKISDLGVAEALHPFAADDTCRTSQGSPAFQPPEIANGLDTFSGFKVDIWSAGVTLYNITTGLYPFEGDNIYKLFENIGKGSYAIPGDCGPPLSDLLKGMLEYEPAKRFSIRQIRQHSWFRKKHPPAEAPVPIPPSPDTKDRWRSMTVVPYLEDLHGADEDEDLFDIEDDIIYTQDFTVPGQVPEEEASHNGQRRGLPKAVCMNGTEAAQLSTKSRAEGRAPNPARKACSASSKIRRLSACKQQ", "note": "Compare with care: the assays were run in different laboratories."}
{"Structure (SMILES)": "CNC(=O)c1ccc(Nc2ncc(C(F)(F)F)c(NCc3nccnc3N(C)S(C)(=O)=O)n2)cc1", "assay": "cell-free assay, competition with immobilised ligand", "conditions": "0.1 µM", "endpoint": "remaining binding", "result": "100%"}
{"Structure (SMILES)": "Cc1ccc(Nc2nccc(N(C)c3ccc4c(C)n(C)nc4c3)n2)cc1S(N)(=O)=O", "assay": "enzyme activity, inhibitor", "conditions": "0.3 µM", "endpoint": "inhibition", "result": "-6%"}
{"Structure (SMILES)": "FC(F)(F)c1ccc2c(c1)nc(-c1cccnc1)n2C1CC1", "assay": "cell-free assay, competition with immobilised ligand", "conditions": "1 µM", "endpoint": "remaining binding", "result": "100%"}
{"Structure (SMILES)": "CN(c1nccc(-c2cnn3ncccc23)n1)C1CC1", "assay": "cell-free assay", "conditions": "1 µM", "endpoint": "remaining signal", "result": "100%"}
{"Structure (SMILES)": "CCN(CC)CCNC(=O)c1c(C)[nH]c(/C=C2\\C(=O)Nc3ccc(F)cc32)c1C", "assay": "enzyme activity, inhibitor", "conditions": "0.3 µM", "endpoint": "inhibition", "result": "-11%"}
{"Structure (SMILES)": "CCN(CC)c1ccc(C2=NNC(=O)CC2C)cc1[N+](=O)[O-] (stereo not shown)", "assay": "enzyme activity, inhibitor", "conditions": "10 µM", "endpoint": "remaining activity", "result": "91%"}
{"Structure (SMILES)": "CS(=O)(=O)c1cc(C2(NC(=O)c3cncc4c3cnn4-c3ccc(F)cc3)CC2)ccn1", "assay": "cell-free assay, competition with immobilised ligand", "conditions": "1 µM", "endpoint": "remaining binding", "result": "100%"}
{"Structure (SMILES)": "Nc1ncnc2occ(-c3ccc(NC(=O)Nc4cc(C(F)(F)F)ccc4F)cc3)c12", "assay": "cell-free assay, inhibitor", "conditions": "20 µM", "endpoint": "remaining signal", "result": "99%"}
{"Structure (SMILES)": "CN1CC(Oc2cnc(C#N)cc2-c2ccn3nc(NC(=O)C4CC4)cc3c2)C1", "assay": "enzyme activity, inhibitor", "conditions": "1 µM", "endpoint": "inhibition", "result": "-2%"}
{"Structure (SMILES)": "C[C@@H]1CN(c2cc(-c3nn(C)c4ccc(OC5(C)CC5)cc34)ncn2)C[C@H](C)O1", "assay": "cell-free assay, competition with immobilised ligand", "conditions": "1 µM", "endpoint": "remaining binding", "result": "94%"}
{"Structure (SMILES)": "Cc1ccc(C(=O)Nc2ccc(CN3CCN(C)CC3)c(C(F)(F)F)c2)cc1C#Cc1cnc2cccnn12", "assay": "enzyme activity, inhibitor", "conditions": "23.5 nM", "endpoint": "remaining activity", "result": "96%"}
{"Structure (SMILES)": "Cn1c(=O)n(-c2ccc(C(C)(C)C#N)cc2)c2c3cc(-c4cnc5ccccc5c4)ccc3ncc21", "assay": "enzyme activity, inhibitor", "conditions": "10 µM", "endpoint": "remaining activity", "result": "105%"}
{"Structure (SMILES)": "Cc1c[nH]c2nccc(Oc3c(F)cc(Nc4cc(Cl)nc(N)n4)cc3F)c12", "assay": "cell-free assay, competition with immobilised ligand", "conditions": "0.1 µM", "endpoint": "remaining binding", "result": "100%"}
{"Structure (SMILES)": "COc1cc(/C=C/C(=O)CC(=O)/C=C/c2ccc(O)c(OC)c2)ccc1O", "assay": "enzyme activity, inhibitor", "conditions": "1 µM", "endpoint": "activity vs control", "result": "95%"}
{"Structure (SMILES)": "FC(F)(F)Oc1cccc(-c2cnc3ccc(-c4ccncc4)nn23)c1", "assay": "enzyme activity, inhibitor, radiometric", "conditions": "1 µM", "endpoint": "activity vs control", "result": "89%"}
{"Structure (SMILES)": "Cc1ccc(NC(=O)c2ccc(CN3CCN(C)CC3)cc2)cc1Nc1nc(-c2cccnc2)cs1", "assay": "cell-free assay", "conditions": "0.5 µM", "endpoint": "remaining signal", "result": "102%"}
{"Structure (SMILES)": "O=C(Nc1cnn(-c2csc(C(=O)NC3COC3)c2)c1)Nc1c(F)cccc1Cl", "assay": "enzyme activity, inhibitor", "conditions": "5 µM", "endpoint": "remaining activity", "result": "94.7%"}
{"Structure (SMILES)": "O=c1nc(-c2ccccn2)sc2ccccc12", "assay": "binding, competition with immobilised ligand", "conditions": "1 µM", "endpoint": "remaining binding", "result": "79%"}
{"Structure (SMILES)": "FC(F)c1nc2ccccc2n1-c1nc(N2CCOCC2)nc(N2CCOCC2)n1", "assay": "enzyme activity, inhibitor", "conditions": "10 µM", "endpoint": "remaining activity", "result": "103%"}
{"Structure (SMILES)": "CNC(=O)c1cc(Oc2ccc(NC(=O)Nc3ccc(Cl)c(C(F)(F)F)c3)cc2)ccn1", "assay": "cell-free assay", "conditions": "0.5 µM", "endpoint": "remaining signal", "result": "104%"}
{"Structure (SMILES)": "CCC(=O)N[C@H]1CC[C@@H](C(=O)N(C)c2ccc(-c3nc4ccccc4o3)cc2)C1", "assay": "cell-free assay, competition with immobilised ligand", "conditions": "1 µM", "endpoint": "remaining binding", "result": "100%"}
{"Structure (SMILES)": "COc1cc(Nc2cnc(C#N)c(O[C@H](C)CN(C)C)n2)ncc1-c1cnn(C)c1", "assay": "enzyme activity, inhibitor, radiometric", "conditions": "10 µM", "endpoint": "remaining activity", "result": "64%"}
{"Structure (SMILES)": "CCCCN(CCCC)C(=O)CN1C[C@@H](c2cc(OC)c3c(c2)OCO3)[C@H](C(=O)O)[C@H]1CC(C)(C)CCC", "assay": "cell-free assay, competition with immobilised ligand", "conditions": "1 µM", "endpoint": "remaining binding", "result": "82.2%"}
{"Structure (SMILES)": "CC(C)c1ccc(NC(=O)c2cccs2)c(-c2nc3ccccc3[nH]c2=O)c1", "assay": "enzyme activity, inhibitor", "conditions": "1 µM", "endpoint": "activity vs control", "result": "76%"}
{"Structure (SMILES)": "CC(C)(O)[C@H]1CC[C@H](Nc2ccc3ncc(-c4cccc(C(F)(F)F)c4)n3n2)CC1", "assay": "enzyme activity, inhibitor", "conditions": "1 µM", "endpoint": "remaining activity", "result": "90.5%"}
